Test results taken from ChEMBL document CHEMBL1152540, “Antioxidant efficacy of iridoid and phenylethanoid glycosides from the medicinal plant Teucrium chamaedris in cell-free systems” (Bioorg Med Chem, 2009).

Columns and labels:
[1] = tested on: Radical scavenging activity; experiment: Antioxidant activity assessed as DPPH radical scavenging activity after 30 mins by spectrophotometry; type: functional
[2] = tested on: Radical scavenging activity; experiment: Antioxidant activity assessed as trolox equivalent of DPPH radical scavenging activity after 30 mins by spectrophotometry; type: functional
[3] = Antioxidant activity assessed as inhibition of lipid peroxidation after 60 mins by TBARS assay; type: functional
Method in brief: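 Olive oil (10.0 µg) was emulsified with Tween-40 in 0.2 M Tris-HCl, pH 7.4. The emulsion was UV-irradiated at 254 nm for 60 min, then stirred 24 h at room temperature. Thiobarbituric acid-reactive species were developed in a boiling water bath for 90 min and centrifuged, and the supernatant was read at 532 nm. Inhibition was given as % versus a blank without compound.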

[4] = Antioxidant activity assessed as trolox equivalent of lipid peroxidation inhibition after 60 mins by TBARS assay; type: functional
[5] = Antioxidant activity assessed as inhibition of Fe3+ ion-induced 2-deoxyribose oxidation after 24 hrs by TBA method; type: functional
Method in brief: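 EDTA, FeCl3 and H2O2 (1.0 mM each) were preincubated for 1 h at 37 °C. 2-Deoxyribose (28 mM) and ascorbic acid (1.0 mM) were then added. Compounds at 5, 10 or 20 µM (150 µL per 1350 µL mixture) were incubated 24 h at 37 °C. Degradation was measured with TBA 0.5%/TCA 2.5% at 90 °C for 3 h, read at 532 nm, in triplicate.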

[6] = Antioxidant activity assessed as trolox equivalent of inhibition of Fe3+ ion-induced 2-deoxyribose oxidation after 24 hrs by TBA method; type: functional
[7] = Antioxidant activity assessed as inhibition of H2O2-induced bovine serum albumin oxidation after 10 mins by spectrophotometry; type: functional; conditions: in the assay text read “after 1 hr” for “after 10 mins”
Method in brief: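 BSA (10 mg/mL) was incubated 1 h at 37 °C in 20 mM phosphate, pH 7.4, with FeCl3 400 µM, H2O2 3 mM, ascorbate 400 µM and metabolite at 5, 10 or 20 µM. Carbonyls were derivatized with DNPH (20 mM in 2 N HCl) and TCA 20%, then centrifuged. The pellet was washed with EtOH/EtOAc, dissolved in 6 M guanidine-HCl, pH 6.5, and read at 370 nm. Runs were in triplicate, as % versus blank.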

[8] = Antioxidant activity assessed as trolox equivalent of inhibition of H2O2-induced bovine serum albumin oxidation after 1 hr by spectrophotometry
[9] = Antioxidant activity assessed as inhibition of H2O2-induced bovine serum albumin oxidation after 1 hr by spectrophotometry
[10] = Antioxidant activity assessed as hydroxyl radical scavenging activity at 20 uM; type: functional

Row | IC50 [1] [µM] | IC50 [3] [µM] | IC50 [5] [µM] | IC50 [7] [µM] | IC50 [9] [µM] | Structure (SMILES) | Activity [1] | Activity [2] | Activity [4] | Activity [6] | Activity [8] | Activity [10] [%]
1 | 14 | 20.9 | 32 | 32.8 |  | COc1cc(/C=C/C(=O)O[C@H]2[C@H](O[C@@H]3O[C@@H](C)[C@H](O)[C@@H](O)[C@H]3O[C@@H]3OC[C@H](O)[C@@H](O)[C@H]3O)[C@@H](O)[C@H](OCCc3ccc(O)c(O)c3)O[C@@H]2CO)ccc1O | Dose-dependent effect | 1.5 | 1.5 | 0.6 | 2.1 | 
2 | > 300 | 67.3 | 13.2 |  | 10.4 | COc1ccc(/C=C/C(=O)OC[C@H]2O[C@@H](O[C@H]3OC=C[C@@]4(O)[C@@H]3[C@](C)(O)C[C@@H]4O)[C@H](O)[C@@H](O)[C@@H]2O)cc1 | Dose-dependent effect |  | 0.5 | 1.4 | 6.6 | 
3 | > 300 |  |  |  |  | COc1ccc(/C=C/C(=O)OC[C@H]2O[C@@H](O[C@H]3OC=C[C@H]4[C@@H]3[C@](C)(O)C[C@@H]4O)[C@H](O)[C@@H](O)[C@@H]2O)cc1OC |  |  |  |  |  | 
4 | 15.3 | 9.7 | 26.4 | 57.2 |  | C[C@@H]1O[C@@H](O[C@@H]2[C@@H](O)[C@H](OCCc3ccc(O)c(O)c3)O[C@H](CO)[C@H]2OC(=O)/C=C/c2ccc(O)c(O)c2)[C@H](O)[C@H](O)[C@H]1O [ACETOSIDE] | Dose-dependent effect | 1.3 | 3.3 | 0.5 | 1.2 | 
5 | 16.5 | 16.3 | 34.6 | 44.8 |  | C[C@@H]1O[C@@H](O[C@@H]2[C@@H](O)[C@H](OCCc3ccc(O)c(O)c3)O[C@H](CO)[C@H]2OC(=O)/C=C/c2ccc(O)c(O)c2)[C@H](O[C@@H]2OC[C@H](O)[C@@H](O)[C@H]2O)[C@H](O)[C@H]1O | Dose-dependent effect | 1.4 | 2 | 0.5 | 1.5 | 54.7
6 | > 300 | 33.1 | 26.5 |  | 10.7 | COc1ccc(/C=C/C(=O)OC[C@H]2O[C@@H](O[C@H]3OC=C[C@@]4(O)[C@@H]3[C@](C)(O)C[C@@H]4O)[C@H](O)[C@@H](O)[C@@H]2O)cc1OC | Dose-dependent effect |  | 1 | 0.7 | 6.5 | 
7 | > 300 | 44.2 | 52.2 | 38.9 |  | CC(=O)O[C@]1(C)C[C@H](O)[C@H]2C=CO[C@H](O[C@@H]3O[C@H](CO)[C@@H](O)[C@H](O)[C@H]3O)[C@H]21 | Dose-dependent effect |  | 0.7 | 0.3 | 1.8 | 
8 | > 300 | 39 | 12.9 | 12.8 |  | COc1ccc(/C=C/C(=O)OC[C@H]2O[C@@H](O[C@H]3OC=C[C@@]4(O)[C@@H]3[C@](C)(O)C[C@@H]4O)[C@H](O[C@@H]3O[C@H](CO)[C@@H](O)[C@H](O)[C@H]3O)[C@@H](O)[C@@H]2O)cc1 | Dose-dependent effect |  | 0.8 | 1.4 | 5.4 | 
9 | > 300 | 45.5 | 51 | 23.5 |  | CC(=O)O[C@]1(C)C[C@H](O)[C@@]2(O)C=CO[C@H](O[C@@H]3O[C@H](CO)[C@@H](O)[C@H](O)[C@H]3O)[C@H]21 | Dose-dependent effect |  | 0.7 | 0.3 | 2.9 | 
10 | 11 | 46.7 | 37.3 | 18.1 |  | COc1cc(/C=C/C(=O)OC[C@H]2O[C@@H](OCCc3ccc(O)c(O)c3)[C@H](O)[C@@H](O[C@@H]3O[C@@H](C)[C@H](O)[C@@H](O)[C@H]3O[C@@H]3OC[C@H](O)[C@@H](O)[C@H]3O)[C@@H]2O)ccc1O | Dose-dependent effect | 1.9 | 0.7 | 0.5 | 3.8 | 
11 | 21 | 31.8 | 18 | 69.2 |  | Cc1c(C)c2c(c(C)c1O)CCC(C)(C(=O)O)O2 (stereo unspecified) [TROLOX] |  |  |  |  |  | 
12 | 38.3 | 26.3 | 33.5 | 38 |  | C[C@@H]1O[C@@H](O[C@@H]2[C@@H](O)[C@H](OCCc3ccc(O)c(O)c3)O[C@H](COC(=O)/C=C/c3ccc(O)c(O)c3)[C@H]2O)[C@H](O[C@@H]2OC[C@H](O)[C@@H](O)[C@H]2O)[C@H](O)[C@H]1O | Dose-dependent effect | 0.5 | 1.2 | 0.7 | 1.8 | 
